Data taken from paper PMC6195466 (Cell chemical biology, 2018).
Like-named read-outs stand apart in the source and are kept apart here.

Tests used:
mouse TLR9 = target: T1, mouse TLR9 (Mus musculus, UniProt Q9EQU3); assay: IL-12p40 production in splenocytes from hTLR8tg/TLR7-KO mice, TLR9 agonist 1018; format: cell-based; settings: 1018 7.1 ug/mL
T1 sequence (Q9EQU3 26-1032): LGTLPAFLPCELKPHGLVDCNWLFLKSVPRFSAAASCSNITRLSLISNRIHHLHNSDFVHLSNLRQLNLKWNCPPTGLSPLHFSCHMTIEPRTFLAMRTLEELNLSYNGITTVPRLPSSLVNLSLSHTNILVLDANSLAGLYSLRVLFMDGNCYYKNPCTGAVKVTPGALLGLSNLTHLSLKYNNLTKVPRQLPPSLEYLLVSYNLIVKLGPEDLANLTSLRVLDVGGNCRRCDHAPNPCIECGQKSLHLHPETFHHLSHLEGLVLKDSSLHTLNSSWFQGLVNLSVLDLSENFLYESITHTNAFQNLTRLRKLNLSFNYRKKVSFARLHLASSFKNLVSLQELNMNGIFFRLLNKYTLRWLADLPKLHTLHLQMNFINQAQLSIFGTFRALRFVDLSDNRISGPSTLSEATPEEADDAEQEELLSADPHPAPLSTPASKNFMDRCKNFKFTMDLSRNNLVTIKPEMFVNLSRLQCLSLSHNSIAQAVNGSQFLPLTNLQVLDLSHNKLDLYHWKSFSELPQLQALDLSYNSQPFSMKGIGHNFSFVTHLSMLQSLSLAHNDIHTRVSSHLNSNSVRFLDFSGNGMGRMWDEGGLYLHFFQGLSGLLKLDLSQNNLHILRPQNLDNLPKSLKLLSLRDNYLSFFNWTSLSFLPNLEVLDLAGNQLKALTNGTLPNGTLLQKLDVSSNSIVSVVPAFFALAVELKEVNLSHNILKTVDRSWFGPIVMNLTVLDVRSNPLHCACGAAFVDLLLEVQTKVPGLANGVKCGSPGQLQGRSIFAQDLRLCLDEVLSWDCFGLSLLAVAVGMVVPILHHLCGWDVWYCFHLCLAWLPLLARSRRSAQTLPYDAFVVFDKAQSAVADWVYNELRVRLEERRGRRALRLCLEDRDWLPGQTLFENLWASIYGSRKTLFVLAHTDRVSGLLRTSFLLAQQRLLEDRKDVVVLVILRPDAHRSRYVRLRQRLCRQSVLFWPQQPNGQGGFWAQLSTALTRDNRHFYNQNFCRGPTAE
Method in brief: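 Splenocytes from female […] mice carrying a human TLR8 transgene, prepared by straining and red-cell lysis. Incubated with a dilution series of test compound plus a constant amount of CpG phosphorothioate DNA oligonucleotide 1018 (TLR9 agonist) for 48 h. IL-12p40 measured in culture supernatants. Curves come from a single spleen.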

ectodomain of human TLR8 = settings: read-out: dissociation constant (Kd), et al., cited from earlier work
TLR7 = target: T2, TLR7 (Homo sapiens, UniProt Q9NYK1); assay: TLR selectivity assay; format: cell-based; settings: HEK-Blue hTLR7 cells, R848 1 μg/mL
T2 sequence (Q9NYK1 27-1049): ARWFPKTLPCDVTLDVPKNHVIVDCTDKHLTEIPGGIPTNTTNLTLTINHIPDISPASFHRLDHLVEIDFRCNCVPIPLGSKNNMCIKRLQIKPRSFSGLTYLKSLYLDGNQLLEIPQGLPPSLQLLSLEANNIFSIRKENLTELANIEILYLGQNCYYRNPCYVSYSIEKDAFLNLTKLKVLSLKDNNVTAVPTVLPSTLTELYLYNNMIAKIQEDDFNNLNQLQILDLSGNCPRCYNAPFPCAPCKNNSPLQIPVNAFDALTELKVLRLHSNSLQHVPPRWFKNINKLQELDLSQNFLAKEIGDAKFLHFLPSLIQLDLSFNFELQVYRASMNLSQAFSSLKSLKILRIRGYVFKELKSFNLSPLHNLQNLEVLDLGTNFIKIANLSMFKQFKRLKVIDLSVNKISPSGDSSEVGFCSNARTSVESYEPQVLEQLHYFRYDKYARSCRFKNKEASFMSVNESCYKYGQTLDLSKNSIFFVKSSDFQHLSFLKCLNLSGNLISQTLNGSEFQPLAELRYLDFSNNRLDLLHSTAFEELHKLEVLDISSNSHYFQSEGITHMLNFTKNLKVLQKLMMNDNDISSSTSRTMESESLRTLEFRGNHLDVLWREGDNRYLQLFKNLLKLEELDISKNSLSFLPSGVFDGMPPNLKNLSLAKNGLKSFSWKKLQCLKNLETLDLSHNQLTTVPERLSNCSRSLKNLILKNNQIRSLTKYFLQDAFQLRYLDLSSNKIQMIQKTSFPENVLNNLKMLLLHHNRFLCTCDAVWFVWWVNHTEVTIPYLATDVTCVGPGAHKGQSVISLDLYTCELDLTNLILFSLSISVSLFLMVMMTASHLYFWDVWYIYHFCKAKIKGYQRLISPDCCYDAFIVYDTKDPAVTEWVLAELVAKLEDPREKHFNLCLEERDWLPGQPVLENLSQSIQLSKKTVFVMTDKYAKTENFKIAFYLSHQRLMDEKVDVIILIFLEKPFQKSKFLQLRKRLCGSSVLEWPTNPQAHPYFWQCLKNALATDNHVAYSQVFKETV
Method in brief: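 HEK-Blue hTLR7 cells were seeded at 7.5 × 10^4 cells/well in DMEM with 10% heat-inactivated FBS. Cells received R848 (1 μg/mL) with varied test-compound concentrations for 24 h at 37 °C, 5% CO2. Supernatant SEAP was developed with Quanti-Blue (30 min–1 h, 37 °C) and read at 620 nm. Normalised with R848-only as 100% and untreated as 0% activation. Three biological replicates, each in triplicate.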

nuclear NF-κB = format: cell-based, human; settings: concentration of 500 nM, THP-1 cells, R848 1 μg/mL, Figure S2
Method in brief: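 THP-1 cells were seeded at 2 × 10^6 cells/well and differentiated with PMA (100 ng/mL) for 24 h at 37 °C, 5% CO2. Medium was switched to unsupplemented RPMI, then R848 (1 μg/mL) plus test compound was added for 2 h. Nuclear fractions were extracted and quantified by BCA, run on 10% SDS-PAGE and blotted. Probed with anti-p65 (1:1000), then HRP anti-rabbit (1:10000), chemiluminescence. Lamin A/C was the nuclear control.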

Structure (SMILES)	activity against mouse TLR9 (mouse TLR9)	Kd (ectodomain of human TLR8; ITC, ectodomain of human TLR8, ref Zhang, 2018)	effect on TLR7 (TLR7)	Kd (ectodomain of human TLR8; TLR8 and R848, ref Tanji, 2015)	reduction of nuclear NF-κB (nuclear NF-κB)
Cc1cc(-c2ccnc3cc(O)ccc23)ccc1O [CU-CPT9b]	no activity	21 nM	not affected below ~μM concentration	–	–
CCOCc1nc2c(N)nc3ccccc3c2n1CC(C)(C)O [R848, reference compound]	–	–	–	200 nM	–
COc1ccc2c(-c3ccc(O)c(C)c3)ccnc2c1 [CU-CPT9a]	no activity	–	not affected below ~μM concentration	–	significant reduction
